Results as given in ChEMBL document CHEMBL3751816, “Design, synthesis and evaluation of acridine derivatives as multi-target Src and MEK kinase inhibitors for anti-tumor treatment” (Bioorg Med Chem, 2016).
Activity calls are given as the source filed them. The rule behind the calls is not given here.

Columns and labels:
K562 [1] = experiment: Cytotoxicity against human K562 cells after 48 hrs by MTT assay; assay type: functional, cell-based; details: K562, 48 h
In short: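 K562 cells in DMEM with 10% FBS, 37 °C, 5% CO2. Seeded at 7×10^5 cells/mL and held 12 h. Compounds in DMSO, diluted to final 0.01–50 µM (final DMSO below 1%), triplicate per concentration, 48 h. Then MTT 4 h at 37 °C, formazan dissolved in DMSO, absorbance read at 495 nm.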

HepG2 = experiment: Cytotoxicity against human HepG2 cells after 48 hrs by MTT assay; assay type: functional, cell-based; details: HepG2, 48 h
In short: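 HepG-2 cells in DMEM with 10% FBS, 37 °C, 5% CO2. Seeded at 5×10^5 cells/mL for 12 h, then medium removed. Compounds in DMSO diluted to final 0.01–50 µM (DMSO below 1%), triplicate per concentration, 48 h. MTT 4 h at 37 °C, formazan taken up in DMSO, A495 read.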

[2] = target: Proto-oncogene tyrosine-protein kinase Src (Homo sapiens) (UniProt P12931); experiment: Inhibition of Src (unknown origin) at 10 uM after 15 mins by luminescence assay
In short: (§1)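 Contract-run kinase assay. Enzyme, substrate, ATP and compound (10 µM, in 2.5% DMSO) mixed in pH 7.0 buffer: 50 mM HEPES/NaOH, 0.02% NaN3, 0.01% BSA, orthovanadate, 5 mM MgCl2, 1 mM DTT. Incubated 15 min at room temperature. Detection with streptavidin-XL665 plus TK antibody europium cryptate in KF/EDTA buffer. […]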

[3] = target: T1, Dual specificity mitogen-activated protein kinase kinase; MEK1/2 (Homo sapiens) (UniProt P36507+Q02750); experiment: Inhibition of MEK (unknown origin) at 10 uM after 15 mins by luminescence assay; in short: as §1
Homo sapiens = organism: Homo sapiens; experiment: Inhibition of PI3K (unknown origin) at 10 uM after 15 mins by luminescence assay
[4] = target: Proto-oncogene tyrosine-protein kinase Src (Homo sapiens) (UniProt P12931); experiment: Inhibition of Src in human K562 cells assessed as decrease of ERK expression after 48 hrs by Western blot analysis; assay type: cell-based
In short: (§2)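 K562 cells treated at 0, 0.5, 2.5, 5 and 10 µM for 48 h at 37 °C. Lysed on ice 30 min in NP-40/HEPES pH 7.9 buffer with phosphatase and protease inhibitors, cleared at 12000 g. Bradford-normalized protein run on SDS–PAGE, transferred to PVDF, and probed for ERK and AKT.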

[5] = target: Proto-oncogene tyrosine-protein kinase Src (Homo sapiens) (UniProt P12931); experiment: Inhibition of Src in human K562 cells assessed as decrease of AKT expression after 48 hrs by Western blot analysis; assay type: cell-based; in short: as §2
[6] = target: T1, Dual specificity mitogen-activated protein kinase kinase; MEK1/2 (Homo sapiens); experiment: Inhibition of MEK in human K562 cells assessed as decrease of ERK expression after 48 hrs by Western blot analysis; assay type: cell-based; in short: as §2
[7] = target: T1, Dual specificity mitogen-activated protein kinase kinase; MEK1/2 (Homo sapiens); experiment: Inhibition of MEK in human K562 cells assessed as decrease of AKT expression after 48 hrs by Western blot analysis; assay type: cell-based; in short: as §2
K562 [8] = experiment: Inhibition of PI3K in human K562 cells assessed as decrease of ERK expression after 48 hrs by Western blot analysis; assay type: cell-based; in short: as §2
K562 [9] = experiment: Inhibition of PI3K in human K562 cells assessed as decrease of AKT expression after 48 hrs by Western blot analysis; assay type: cell-based; in short: as §2
Calf thymus DNA = experiment: Binding affinity to calf thymus DNA at 10 uM by UV-vis spectrophotometric titration analysis; assay type: nucleic-acid assay; details: Bos taurus
K562 [10] = experiment: Induction of apoptosis in human K562 cells after 48 hrs by annexin V-FITC staining; assay type: functional, cell-based
K562 [11] = experiment: Induction of apoptosis in human K562 cells assessed as live cells at 0.5 uM after 48 hrs by annexin V-FITC staining (reference value: 96.49%); assay type: functional
K562 [12] = experiment: Induction of apoptosis in human K562 cells assessed as necrotic cells at 0.5 uM after 48 hrs by annexin V-FITC staining (reference value: 0.15%); assay type: functional
K562 [13] = experiment: Induction of apoptosis in human K562 cells assessed as late stage apoptotic cells at 0.5 uM after 48 hrs by annexin V-FITC staining (reference value: 0.23%); assay type: functional
K562 [14] = experiment: Induction of apoptosis in human K562 cells assessed as early stage apoptotic cells at 0.5 uM after 48 hrs by annexin V-FITC staining (reference value: 3.14%); assay type: functional
K562 [15] = experiment: Induction of apoptosis in human K562 cells assessed as live cells at 5 uM after 48 hrs by annexin V-FITC staining (reference value: 96.49%); assay type: functional
K562 [16] = experiment: Induction of apoptosis in human K562 cells assessed as necrotic cells at 5 uM after 48 hrs by annexin V-FITC staining (reference value: 0.15%); assay type: functional
K562 [17] = experiment: Induction of apoptosis in human K562 cells assessed as late stage apoptotic cells at 5 uM after 48 hrs by annexin V-FITC staining (reference value: 0.23%); assay type: functional
K562 [18] = experiment: Induction of apoptosis in human K562 cells assessed as early stage apoptotic cells at 5 uM after 48 hrs by annexin V-FITC staining (reference value: 3.14%); assay type: functional
K562 [19] = experiment: Induction of apoptosis in human K562 cells assessed as live cells at 10 uM after 48 hrs by annexin V-FITC staining (reference value: 96.49%); assay type: functional
K562 [20] = experiment: Induction of apoptosis in human K562 cells assessed as necrotic cells at 10 uM after 48 hrs by annexin V-FITC staining (reference value: 0.15%); assay type: functional
K562 [21] = experiment: Induction of apoptosis in human K562 cells assessed as late stage apoptotic cells at 10 uM after 48 hrs by annexin V-FITC staining (reference value: 0.23%); assay type: functional
K562 [22] = experiment: Induction of apoptosis in human K562 cells assessed as early stage apoptotic cells at 10 uM after 48 hrs by annexin V-FITC staining (reference value: 3.14%); assay type: functional
K562 [23] = experiment: Induction of apoptosis in human K562 cells assessed as early cleavage of caspase-3 at 10 uM after 48 hrs by Western blot analysis; assay type: functional, cell-based
In short: (§3)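 K562 cells treated 48 h at 37 °C. Lysed on ice 30 min (HEPES pH 7.9, KCl, EDTA, 0.1% NP-40, Na3VO4, NaF, protease inhibitors), then cleared at 12000 g, 4 °C. Protein measured by Bradford and equal amounts run on SDS–PAGE. Transferred to PVDF and immunoblotted for cleaved caspase-3, cleaved caspase-7 and cleaved PARP.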

K562 [24] = experiment: Induction of apoptosis in human K562 cells assessed as early cleavage of caspase-7 at 10 uM after 48 hrs by Western blot analysis; assay type: functional, cell-based; in short: as §3
K562 [25] = experiment: Induction of apoptosis in human K562 cells assessed as early cleavage of PARP at 10 uM after 48 hrs by Western blot analysis; assay type: functional, cell-based; in short: as §3

T1 sequence (P36507 whole entry, looked up): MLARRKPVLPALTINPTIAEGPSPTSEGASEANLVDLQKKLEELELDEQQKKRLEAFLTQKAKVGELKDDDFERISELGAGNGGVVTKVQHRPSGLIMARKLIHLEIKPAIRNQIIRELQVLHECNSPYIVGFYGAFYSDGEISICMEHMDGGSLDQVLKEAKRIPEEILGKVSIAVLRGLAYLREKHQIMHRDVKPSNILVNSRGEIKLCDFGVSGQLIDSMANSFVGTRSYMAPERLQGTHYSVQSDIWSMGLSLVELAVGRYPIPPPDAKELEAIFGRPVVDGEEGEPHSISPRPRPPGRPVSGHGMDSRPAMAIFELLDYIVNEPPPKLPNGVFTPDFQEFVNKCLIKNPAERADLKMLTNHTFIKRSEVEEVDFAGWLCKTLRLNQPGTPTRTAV
T1 sequence (Q02750 whole entry, looked up): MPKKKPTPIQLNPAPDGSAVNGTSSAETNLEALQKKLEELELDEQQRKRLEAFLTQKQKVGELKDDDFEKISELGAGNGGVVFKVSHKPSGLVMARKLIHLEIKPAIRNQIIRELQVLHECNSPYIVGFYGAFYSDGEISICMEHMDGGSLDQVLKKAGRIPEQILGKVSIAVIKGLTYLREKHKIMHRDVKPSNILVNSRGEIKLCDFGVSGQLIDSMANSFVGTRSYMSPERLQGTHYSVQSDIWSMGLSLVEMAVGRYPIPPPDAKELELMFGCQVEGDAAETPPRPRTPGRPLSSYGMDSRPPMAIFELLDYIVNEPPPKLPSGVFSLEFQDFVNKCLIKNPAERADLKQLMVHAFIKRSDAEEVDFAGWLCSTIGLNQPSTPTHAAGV
Chain of Proto-oncogene tyrosine-protein kinase Src (Homo sapiens) (P12931 2-536 limits assumed): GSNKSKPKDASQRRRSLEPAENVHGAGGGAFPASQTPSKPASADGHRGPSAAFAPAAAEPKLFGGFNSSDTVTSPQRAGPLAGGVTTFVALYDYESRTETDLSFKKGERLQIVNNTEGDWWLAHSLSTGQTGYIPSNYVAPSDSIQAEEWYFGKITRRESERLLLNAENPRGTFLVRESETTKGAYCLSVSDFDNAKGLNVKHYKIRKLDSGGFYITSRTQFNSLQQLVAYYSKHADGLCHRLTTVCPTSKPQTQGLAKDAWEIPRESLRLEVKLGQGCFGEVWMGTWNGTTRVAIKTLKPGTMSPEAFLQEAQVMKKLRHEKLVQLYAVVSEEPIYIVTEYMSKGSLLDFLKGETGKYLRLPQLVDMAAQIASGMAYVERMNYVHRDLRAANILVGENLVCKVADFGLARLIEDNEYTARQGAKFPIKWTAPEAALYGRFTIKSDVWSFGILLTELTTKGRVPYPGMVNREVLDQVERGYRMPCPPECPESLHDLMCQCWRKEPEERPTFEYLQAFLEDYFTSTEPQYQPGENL

Q: Which IC50 (K562 [1]) does the source give for `Cc1cccc(NC(=O)Nc2ccc(Nc3c4ccccc4nc4cc([N+](=O)[O-])ccc34)cc2)c1` here?
A: 11.6 µM

Q: What about the IC50 (HepG2) of the same compound?
A: > 25 µM

Q: With `O=C(Nc1ccc(Nc2c3ccccc3nc3cc([N+](=O)[O-])ccc23)cc1)Nc1cccc(C(F)(F)F)c1` as the compound, how does the IC50 (K562 [1]) read?
A: 1.2 µM

Q: What about the IC50 (HepG2) of the same compound?
A: > 25 µM

Q: Which results are given for `CCCCc1ccc(NC(=O)Nc2ccc(Nc3c4ccccc4nc4cc([N+](=O)[O-])ccc34)cc2)cc1`?
A: IC50 (K562 [1]): 1.23 µM; IC50 (HepG2): 14 µM

Q: What does the source list for `Cc1ccc(NC(=O)c2ccc(CN3CCN(C)CC3)cc2)cc1Nc1nccc(-c2cccnc2)n1` [IMATINIB]?
A: IC50 (K562 [1]): 0.53 µM; IC50 (HepG2): > 25 µM

Q: Which IC50 (K562 [1]) does the source give for `COc1cccc2c(Nc3ccc(NC(=O)Nc4cccc(C(F)(F)F)c4)cc3)c3ccccc3nc12` here?
A: 1.93 µM

Q: What about the IC50 (HepG2) of the same compound?
A: 13.1 µM

Q: How did the IC50 (K562 [1]) turn out when `COc1cccc2c(Nc3ccc(NC(=O)Nc4ccccc4)cc3)c3ccc([N+](=O)[O-])cc3nc12` was run?
A: 2.58 µM

Q: What about the IC50 (HepG2) of the same compound?
A: 17.6 µM

Q: With `O=C(Nc1ccccc1)Nc1ccc(Nc2c3ccccc3nc3cc([N+](=O)[O-])ccc23)cc1` as the compound, how does the IC50 (K562 [1]) read?
A: 3.3 µM

Q: What about the IC50 (HepG2) of the same compound?
A: 19.8 µM

Q: `COc1ccc2nc3cc(Cl)ccc3c(Nc3ccc(NC(=O)Nc4ccccc4)cc3)c2c1` was tested. Which IC50 (K562 [1]) did it give?
A: 3.42 µM

Q: What about the IC50 (HepG2) of the same compound?
A: 9.56 µM

Q: What does the source list for `COc1ccc2nc3cc([N+](=O)[O-])ccc3c(Nc3ccc(NC(=O)Nc4ccccc4)cc3)c2c1`?
A: IC50 (K562 [1]): 3.79 µM; IC50 (HepG2): > 25 µM

Q: With `COc1cccc2c(Nc3ccc(NC(=O)Nc4ccccc4)cc3)c3ccccc3nc12` as the compound, how does the IC50 (K562 [1]) read?
A: 0.49 µM

Q: What about the IC50 (HepG2) of the same compound?
A: 6.12 µM

Q: What does the source list for `COc1ccc2c(Nc3ccc(NC(=O)Nc4ccccc4)cc3)c3ccccc3nc2c1`?
A: inhibition [2]: 59.7%; inhibition [3]: 43.2%; inhibition (Homo sapiens): 44.4%; inhibition [4]: Dose-dependent effect; inhibition [5]: Dose-dependent effect; inhibition [6]: Dose-dependent effect; inhibition [7]: Dose-dependent effect; inhibition (K562 [8]): Dose-dependent effect; inhibition (K562 [9]): Dose-dependent effect; Activity (Calf thymus DNA): 0.083 M⁻¹; Activity (K562 [10]): Dose-dependent effect; Activity (K562 [11]): 96.6%; Activity (K562 [12]): 0.15%; Activity (K562 [13]): 0.1%; Activity (K562 [14]): 6.13%; Activity (K562 [15]): 85.42%; Activity (K562 [16]): 0.3%; Activity (K562 [17]): 0.23%; Activity (K562 [18]): 14.05%; Activity (K562 [19]): 37.83%; Activity (K562 [20]): 0.73%; Activity (K562 [21]): 6.45%; Activity (K562 [22]): 54.98%; IC50 (K562 [1]): 4.08 µM; IC50 (HepG2): 9.41 µM; Activity (K562 [23]): Active; Activity (K562 [24]): Active; Activity (K562 [25]): Active

Q: Which results are given for `O=C(Nc1ccc(Nc2c3ccccc3nc3cc([N+](=O)[O-])ccc23)cc1)Nc1cccc(F)c1`?
A: IC50 (K562 [1]): 11.1 µM; IC50 (HepG2): > 25 µM

Q: For `COc1ccc2nc3cc(Cl)ccc3c(Nc3ccccc3OC)c2c1`, which IC50 (K562 [1]) is on record?
A: 5.8 µM

Q: And the IC50 (HepG2)?
A: > 50 µM

Q: `CCc1ccc(NC(=O)Nc2ccc(Nc3c4ccccc4nc4cc([N+](=O)[O-])ccc34)cc2)cc1` was tested. Which IC50 (K562 [1]) did it give?
A: 1.86 µM

Q: And the IC50 (HepG2)?
A: 14.8 µM

Q: What does the source list for `O=C(Nc1ccc(Nc2c3ccccc3nc3cc([N+](=O)[O-])ccc23)cc1)Nc1cccc(Cl)c1`?
A: IC50 (K562 [1]): 13.9 µM; IC50 (HepG2): > 25 µM

Q: What does the source list for `COc1ccc(NC(=O)Nc2ccc(Nc3c4ccccc4nc4cc([N+](=O)[O-])ccc34)cc2)cc1`?
A: IC50 (K562 [1]): 7.68 µM; IC50 (HepG2): > 25 µM

Q: `CCc1cccc(NC(=O)Nc2ccc(Nc3c4ccccc4nc4cc([N+](=O)[O-])ccc34)cc2)c1` was tested. Which IC50 (K562 [1]) did it give?
A: 8.92 µM

Q: What about the IC50 (HepG2) of the same compound?
A: 22.7 µM

Q: For `CCCc1ccc(NC(=O)Nc2ccc(Nc3c4ccccc4nc4cc([N+](=O)[O-])ccc34)cc2)cc1`, which IC50 (K562 [1]) is on record?
A: 1.56 µM

Q: And the IC50 (HepG2)?
A: 14.4 µM

Q: How did the IC50 (K562 [1]) turn out when `COc1cccc(NC(=O)Nc2ccc(Nc3c4ccccc4nc4cc([N+](=O)[O-])ccc34)cc2)c1` was run?
A: 4.55 µM

Q: And the IC50 (HepG2)?
A: 22.3 µM

Q: Which IC50 (K562 [1]) does the source give for `COc1ccccc1NC(=O)Nc1ccc(Nc2c3ccccc3nc3cc([N+](=O)[O-])ccc23)cc1` here?
A: 4.51 µM

Q: What about the IC50 (HepG2) of the same compound?
A: 19.4 µM
